In ChEMBL document CHEMBL4689842, “EUbOPEN Chemogenomics Library wave 1” (2021):

Columns and labels:
Format in all cases: toxicity, cell-based
Fibroblast [1] = test: Multiplex assay against human fibroblast
In short: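 Compound was added to live cells that had been stained at seeding with Hoechst33342, BioTracker Green Microtubule Cytoskeleton Dye, MitoTracker Red and Annexin V Alexa Fluor 680, and imaging followed on a CQ1 microscope at 37°C and 5% CO2. CellPathfinder machine-learning gating divided cells into Hoechst high-intensity objects or normal cells, normal cells into healthy, pyknosed or fragmented nuclei, and pyknosed cells into mitotic or apoptotic. Tubulin, mitochondrial-mass and membrane-permeability phenotypes are per cents of healthy-nucleus cells.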

U2OS = test: Incucyte cell viability with U2OS; conditions: human, 10 µM, compound concentration 10 uM; further: filed as whole numbers so only -1 and 0 and 1 occur
HEK-293T = test: Incucyte cell viability with HEK293T; conditions: human, 10 µM, compound concentration 10 uM; further: filed as whole numbers so only -1 and 0 and 1 occur
Fibroblast [2] = test: Incucyte cell viability with human fibroblast; conditions: 10 µM, compound concentration 10 uM; further: filed as whole numbers so only -1 and 0 and 1 occur
[3] = 12 h, 1 µM, compound concentration 1 uM, replicate 1
[4] = 12 h, 1 µM, compound concentration 1 uM, replicate 2
[5] = 12 h, 10 µM, compound concentration 10 uM, replicate 1
[6] = 12 h, 10 µM, compound concentration 10 uM, replicate 2
[7] = 24 h, 1 µM, compound concentration 1 uM, replicate 1
[8] = 24 h, 1 µM, compound concentration 1 uM, replicate 2
[9] = 24 h, 10 µM, compound concentration 10 uM, replicate 1
[10] = 24 h, 10 µM, compound concentration 10 uM, replicate 2
[11] = 48 h, 1 µM, compound concentration 1 uM, replicate 1
[12] = 48 h, 1 µM, compound concentration 1 uM, replicate 2
[13] = 48 h, 10 µM, compound concentration 10 uM, replicate 1
[14] = 48 h, 10 µM, compound concentration 10 uM, replicate 2
[15] = 0 h, replicate number 1, timepoint 0 hours
[16] = 6 h, replicate number 2, timepoint 6 hours
[17] = 12 h, replicate number 1, timepoint 12 hours
[18] = 18 h, replicate number 1, timepoint 18 hours
[19] = 24 h, replicate number 1, timepoint 24 hours

CN(c1cc(C(F)(F)F)nc(OCCC(=O)O)n1)c1cccc2c1CCC2
Population Apoptotic (%) (Fibroblast [1]; [3]): 70%
Population Fragmented Nuclei (%) (Fibroblast [1]; [3]): 18%
Population Healthy Nuclei (%) (Fibroblast [1]; [3]): 47%
Population Hoechst High Intensity Objects (%) (Fibroblast [1]; [3]): 11%
Population Membrane Permeable-Phenotype (%) (Fibroblast [1]; [3]): 17%
Population Mitochondria Different-Phenotype (%) (Fibroblast [1]; [3]): 6%
Population Mitotic Cells (%) (Fibroblast [1]; [3]): 29%
Population Normal (%) (Fibroblast [1]; [3]): 88%
Population Pyknosed Nuclei (%) (Fibroblast [1]; [3]): 33%
Population Tubulin-Different-Phenotype (%) (Fibroblast [1]; [3]): 27%
Total Cell Count (Fibroblast [1]; [3]): 136
Population Apoptotic (%) (Fibroblast [1]; [4]): 0%
Population Fragmented Nuclei (%) (Fibroblast [1]; [4]): 9%
Population Healthy Nuclei (%) (Fibroblast [1]; [4]): 80%
Population Hoechst High Intensity Objects (%) (Fibroblast [1]; [4]): 12%
Population Membrane Permeable-Phenotype (%) (Fibroblast [1]; [4]): 4%
Population Mitochondria Different-Phenotype (%) (Fibroblast [1]; [4]): 20%
Population Mitotic Cells (%) (Fibroblast [1]; [4]): 100%
Population Normal (%) (Fibroblast [1]; [4]): 87%
Population Pyknosed Nuclei (%) (Fibroblast [1]; [4]): 9%
Population Tubulin-Different-Phenotype (%) (Fibroblast [1]; [4]): 28%
Total Cell Count (Fibroblast [1]; [4]): 65
Population Apoptotic (%) (Fibroblast [1]; [5]): 61%
Population Fragmented Nuclei (%) (Fibroblast [1]; [5]): 23%
Population Healthy Nuclei (%) (Fibroblast [1]; [5]): 49%
Population Hoechst High Intensity Objects (%) (Fibroblast [1]; [5]): 11%
Population Membrane Permeable-Phenotype (%) (Fibroblast [1]; [5]): 25%
Population Mitochondria Different-Phenotype (%) (Fibroblast [1]; [5]): 6%
Population Mitotic Cells (%) (Fibroblast [1]; [5]): 38%
Population Normal (%) (Fibroblast [1]; [5]): 88%
Population Pyknosed Nuclei (%) (Fibroblast [1]; [5]): 27%
Population Tubulin-Different-Phenotype (%) (Fibroblast [1]; [5]): 26%
Total Cell Count (Fibroblast [1]; [5]): 172
Population Apoptotic (%) (Fibroblast [1]; [6]): 0%
Population Fragmented Nuclei (%) (Fibroblast [1]; [6]): 13%
Population Healthy Nuclei (%) (Fibroblast [1]; [6]): 86%
Population Hoechst High Intensity Objects (%) (Fibroblast [1]; [6]): 14%
Population Membrane Permeable-Phenotype (%) (Fibroblast [1]; [6]): 4%
Population Mitochondria Different-Phenotype (%) (Fibroblast [1]; [6]): 10%
Population Mitotic Cells (%) (Fibroblast [1]; [6]): 0%
Population Normal (%) (Fibroblast [1]; [6]): 85%
Population Pyknosed Nuclei (%) (Fibroblast [1]; [6]): 0%
Population Tubulin-Different-Phenotype (%) (Fibroblast [1]; [6]): 30%
Total Cell Count (Fibroblast [1]; [6]): 71
Population Apoptotic (%) (Fibroblast [1]; [7]): 54%
Population Fragmented Nuclei (%) (Fibroblast [1]; [7]): 26%
Population Healthy Nuclei (%) (Fibroblast [1]; [7]): 46%
Population Hoechst High Intensity Objects (%) (Fibroblast [1]; [7]): 11%
Population Membrane Permeable-Phenotype (%) (Fibroblast [1]; [7]): 28%
Population Mitochondria Different-Phenotype (%) (Fibroblast [1]; [7]): 7%
Population Mitotic Cells (%) (Fibroblast [1]; [7]): 45%
Population Normal (%) (Fibroblast [1]; [7]): 88%
Population Pyknosed Nuclei (%) (Fibroblast [1]; [7]): 27%
Population Tubulin-Different-Phenotype (%) (Fibroblast [1]; [7]): 30%
Total Cell Count (Fibroblast [1]; [7]): 129
Population Apoptotic (%) (Fibroblast [1]; [8]): 0%
Population Fragmented Nuclei (%) (Fibroblast [1]; [8]): 4%
Population Healthy Nuclei (%) (Fibroblast [1]; [8]): 95%
Population Hoechst High Intensity Objects (%) (Fibroblast [1]; [8]): 8%
Population Membrane Permeable-Phenotype (%) (Fibroblast [1]; [8]): 2%
Population Mitochondria Different-Phenotype (%) (Fibroblast [1]; [8]): 13%
Population Mitotic Cells (%) (Fibroblast [1]; [8]): 0%
Population Normal (%) (Fibroblast [1]; [8]): 91%
Population Pyknosed Nuclei (%) (Fibroblast [1]; [8]): 0%
Total Cell Count (Fibroblast [1]; [8]): 68
Population Apoptotic (%) (Fibroblast [1]; [9]): 56%
Population Fragmented Nuclei (%) (Fibroblast [1]; [9]): 14%
Population Healthy Nuclei (%) (Fibroblast [1]; [9]): 60%
Population Hoechst High Intensity Objects (%) (Fibroblast [1]; [9]): 7%
Population Membrane Permeable-Phenotype (%) (Fibroblast [1]; [9]): 21%
Population Mitochondria Different-Phenotype (%) (Fibroblast [1]; [9]): 3%
Population Mitotic Cells (%) (Fibroblast [1]; [9]): 43%
Population Normal (%) (Fibroblast [1]; [9]): 92%
Population Pyknosed Nuclei (%) (Fibroblast [1]; [9]): 25%
Population Tubulin-Different-Phenotype (%) (Fibroblast [1]; [9]): 34%
Total Cell Count (Fibroblast [1]; [9]): 198
Population Apoptotic (%) (Fibroblast [1]; [10]): 0%
Population Fragmented Nuclei (%) (Fibroblast [1]; [10]): 13%
Population Healthy Nuclei (%) (Fibroblast [1]; [10]): 81%
Population Hoechst High Intensity Objects (%) (Fibroblast [1]; [10]): 13%
Population Membrane Permeable-Phenotype (%) (Fibroblast [1]; [10]): 3%
Population Mitochondria Different-Phenotype (%) (Fibroblast [1]; [10]): 13%
Population Mitotic Cells (%) (Fibroblast [1]; [10]): 100%
Population Normal (%) (Fibroblast [1]; [10]): 86%
Population Pyknosed Nuclei (%) (Fibroblast [1]; [10]): 5%
Population Tubulin-Different-Phenotype (%) (Fibroblast [1]; [10]): 44%
Total Cell Count (Fibroblast [1]; [10]): 79
Population Apoptotic (%) (Fibroblast [1]; [11]): 51%
Population Fragmented Nuclei (%) (Fibroblast [1]; [11]): 35%
Population Healthy Nuclei (%) (Fibroblast [1]; [11]): 41%
Population Hoechst High Intensity Objects (%) (Fibroblast [1]; [11]): 20%
Population Membrane Permeable-Phenotype (%) (Fibroblast [1]; [11]): 32%
Population Mitochondria Different-Phenotype (%) (Fibroblast [1]; [11]): 2%
Population Mitotic Cells (%) (Fibroblast [1]; [11]): 48%
Population Normal (%) (Fibroblast [1]; [11]): 79%
Population Pyknosed Nuclei (%) (Fibroblast [1]; [11]): 23%
Population Tubulin-Different-Phenotype (%) (Fibroblast [1]; [11]): 38%
Total Cell Count (Fibroblast [1]; [11]): 147
Population Apoptotic (%) (Fibroblast [1]; [12]): 33%
Population Fragmented Nuclei (%) (Fibroblast [1]; [12]): 19%
Population Healthy Nuclei (%) (Fibroblast [1]; [12]): 76%
Population Hoechst High Intensity Objects (%) (Fibroblast [1]; [12]): 10%
Population Membrane Permeable-Phenotype (%) (Fibroblast [1]; [12]): 16%
Population Mitochondria Different-Phenotype (%) (Fibroblast [1]; [12]): 0%
Population Mitotic Cells (%) (Fibroblast [1]; [12]): 66%
Population Normal (%) (Fibroblast [1]; [12]): 90%
Population Pyknosed Nuclei (%) (Fibroblast [1]; [12]): 4%
Population Tubulin-Different-Phenotype (%) (Fibroblast [1]; [12]): 30%
Total Cell Count (Fibroblast [1]; [12]): 80
Population Apoptotic (%) (Fibroblast [1]; [13]): 54%
Population Fragmented Nuclei (%) (Fibroblast [1]; [13]): 25%
Population Healthy Nuclei (%) (Fibroblast [1]; [13]): 67%
Population Hoechst High Intensity Objects (%) (Fibroblast [1]; [13]): 14%
Population Membrane Permeable-Phenotype (%) (Fibroblast [1]; [13]): 14%
Population Mitochondria Different-Phenotype (%) (Fibroblast [1]; [13]): 3%
Population Mitotic Cells (%) (Fibroblast [1]; [13]): 45%
Population Normal (%) (Fibroblast [1]; [13]): 85%
Population Pyknosed Nuclei (%) (Fibroblast [1]; [13]): 7%
Population Tubulin-Different-Phenotype (%) (Fibroblast [1]; [13]): 19%
Total Cell Count (Fibroblast [1]; [13]): 175
Population Apoptotic (%) (Fibroblast [1]; [14]): 40%
Population Fragmented Nuclei (%) (Fibroblast [1]; [14]): 22%
Population Healthy Nuclei (%) (Fibroblast [1]; [14]): 73%
Population Hoechst High Intensity Objects (%) (Fibroblast [1]; [14]): 10%
Population Membrane Permeable-Phenotype (%) (Fibroblast [1]; [14]): 15%
Population Mitochondria Different-Phenotype (%) (Fibroblast [1]; [14]): 4%
Population Mitotic Cells (%) (Fibroblast [1]; [14]): 60%
Population Normal (%) (Fibroblast [1]; [14]): 89%
Population Pyknosed Nuclei (%) (Fibroblast [1]; [14]): 4%
Population Tubulin-Different-Phenotype (%) (Fibroblast [1]; [14]): 34%
Total Cell Count (Fibroblast [1]; [14]): 125
Growth Rate (U2OS; [15]): 0
Growth Rate (U2OS; [16]): 0
Growth Rate (U2OS; [17]): 0
Growth Rate (U2OS; [18]): 0
Growth Rate (U2OS; [19]): 0
Growth Rate (HEK-293T; [15]): 0
Growth Rate (HEK-293T; [16]): 0
Growth Rate (HEK-293T; [17]): 1
Growth Rate (HEK-293T; [18]): 1
Growth Rate (HEK-293T; [19]): 1
Growth Rate (Fibroblast [2]; [15]): 1
Growth Rate (Fibroblast [2]; 0 h, replicate number 2, timepoint 0 hours): 0
Growth Rate (Fibroblast [2]; 6 h, replicate number 1, timepoint 6 hours): 0
Growth Rate (Fibroblast [2]; [17]): 1
Growth Rate (Fibroblast [2]; [18]): 0
Growth Rate (Fibroblast [2]; [19]): 0
Growth Rate (Fibroblast [2]; 24 h, replicate number 2, timepoint 24 hours): 1
